Measurements: ChEMBL document CHEMBL2010794, “Discovery of nor-seco himbacine analogs as thrombin receptor antagonists” (Bioorg Med Chem Lett, 2012)
Active and inactive are the calls of the source. No cut-off for these calls is given here.

Assays:
[1] = tested on: Cynomolgus monkey; assay: Ex-vivo inhibition of PAR1 in cynomolgus monkey assessed as inhibition of haTRAP-induced platelet aggregation at 3 mg/kg, po at 24 hrs by aggregometry; type: functional; conditions: Macaca fascicularis
Summary of the method: (§1)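 Cynomolgus monkeys dosed orally in 20% PEG-HPBCD (hydrochloride salt for the 7a-hydroxy series); blood sampled at various times up to 24 h; haTRAP added to whole blood at 1 µM to trigger aggregation, measured by aggregometer; result given as % reduction in haTRAP-induced aggregation at the stated dose and time.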

[2] = AUC (0 to 24 hrs) in cynomolgus monkey plasma at 3 mg/kg, po; type: ADME, organism-based, Macaca fascicularis; set-up: time < 24 hr, dose 3 mg/kg, route oral
[3] = molecular target: T1, Proteinase-activated receptor 1 (Homo sapiens, UniProt P25116); assay: Displacement of [3H]haTRAP from human PAR1 after 1 hr by TopCount scintillation counting; conditions: read-out: IC50
T1 sequence (P25116 whole entry): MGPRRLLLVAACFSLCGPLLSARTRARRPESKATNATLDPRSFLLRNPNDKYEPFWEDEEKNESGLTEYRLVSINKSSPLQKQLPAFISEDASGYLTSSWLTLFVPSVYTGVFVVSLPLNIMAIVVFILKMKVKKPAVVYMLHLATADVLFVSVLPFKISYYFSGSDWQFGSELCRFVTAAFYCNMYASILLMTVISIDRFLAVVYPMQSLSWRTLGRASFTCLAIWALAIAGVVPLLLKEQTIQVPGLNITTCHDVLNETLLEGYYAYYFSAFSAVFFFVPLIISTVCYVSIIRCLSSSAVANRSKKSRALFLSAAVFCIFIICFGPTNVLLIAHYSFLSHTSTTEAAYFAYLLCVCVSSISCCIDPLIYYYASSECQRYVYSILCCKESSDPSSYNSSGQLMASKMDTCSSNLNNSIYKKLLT
Summary of the method: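 PAR-1 receptors isolated from human platelets; competition binding against [³H]haTRAP radioligand; values expressed as IC₅₀ (nM).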

[4] = AUC (0 to 6 hrs) in rat at 10 mg/kg, po; type: ADME, organism-based; set-up: time < 6 hr, dose 10 mg/kg, route oral; conditions: plasma
Summary of the method: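 Rats given a single 10 mg/kg oral dose in 0.4% methylcellulose; plasma levels followed up to 6 h; AUC from 0 to 6 h reported in ng h/mL.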

[5] = tested on: Cynomolgus monkey; assay: Ex-vivo inhibition of PAR1 in cynomolgus monkey assessed as inhibition of haTRAP-induced platelet aggregation at 3 mg/kg, po at 6 hrs by aggregometry; type: functional; conditions: Macaca fascicularis; summary of the method: as §1
[6] = tested on: Cynomolgus monkey; assay: Ex-vivo inhibition of PAR1 in cynomolgus monkey assessed as inhibition of haTRAP-induced platelet aggregation at 0.3 mg/kg, po by aggregometry; type: functional, organism-based; set-up: dose 0.3 mg/kg; conditions: Macaca fascicularis; summary of the method: as §1
[7] = tested on: Cynomolgus monkey; assay: AUC (0 to 24 hrs) in cynomolgus monkey plasma assessed as M+16 hydroxy metabolite at 3 mg/kg, po; type: ADME, organism-based, Macaca fascicularis; set-up: time < 24 hr, dose 3 mg/kg, route oral; conditions: in vivo
[8] = tested on: Cynomolgus monkey; assay: Ex-vivo inhibition of PAR1 in cynomolgus monkey assessed as inhibition of haTRAP-induced platelet aggregation at 1 mg/kg, po at 24 hrs by aggregometry; type: functional; conditions: Macaca fascicularis; summary of the method: as §1
[9] = AUC (0 to 24 hrs) in cynomolgus monkey plasma at 1 mg/kg, po; type: ADME, organism-based, Macaca fascicularis; set-up: time < 24 hr, dose 1 mg/kg, route oral

Compound	IC50 [3] [nM]	AUC(0-t) at 6 h [4] [ng·h/mL]	further results
CC[C@H]1[C@H](/C=C/c2ccc(-c3ccsc3)cn2)[C@@H]2[C@@H](C)OC(=O)[C@]2(O)C[C@@H]1C.Cl			inhibition in vivo at 3 mg/kg [1]: 90%; AUC(0-t) at 24 h [2]: 4740 ng·h/mL
CC[C@H]1[C@H](/C=C/c2ccc(-c3ccccc3OC)cn2)[C@@H]2[C@@H](C)OC(=O)[C@]2(O)C[C@@H]1C	8.1	168	
CC[C@H]1[C@H](/C=C/c2ccc(N3CCCC3)cn2)[C@@H]2[C@@H](C)OC(=O)[C@]2(O)C[C@@H]1C [listing 2 of 2 here]			inhibition in vivo at 3 mg/kg [5]: 100%
CC[C@H]1[C@H](/C=C/c2ccc(-c3ccccc3)cn2)[C@@H]2[C@@H](C)OC(=O)[C@]2(O)C[C@@H]1C [listing 1 of 2 here]	6.4	3300	
CC[C@H]1[C@H](/C=C/c2ccc(-c3ccccc3C)cn2)[C@@H]2[C@@H](C)OC(=O)[C@]2(O)C[C@@H]1C.Cl			inhibition in vivo at 3 mg/kg [5]: 55%; AUC(0-t) at 24 h [2]: 2720 ng·h/mL
CC[C@H]1[C@H](/C=C/c2ccc(-c3ccccc3)cn2)[C@@H]2[C@@H](C)OC(=O)[C@]2(O)C[C@@H]1C [listing 2 of 2 here]			inhibition [1]: Active; inhibition [6]: Active
CC[C@H]1[C@H](/C=C/c2ccc(-c3cccc(Cl)c3Cl)cn2)[C@@H]2[C@@H](C)OC(=O)[C@@H]2C[C@@H]1C	13	1150	inhibition in vivo at 3 mg/kg [1]: 95%; AUC(0-t) at 24 h [2]: 573 ng·h/mL; AUC [7]: 813 ng·h/mL
CC[C@H]1[C@H](CCc2ccc(-c3cccc(C(F)(F)F)c3)cn2)[C@@H]2[C@@H](C)OC(=O)[C@@H]2C[C@@H]1C	225		
CC[C@H]1[C@H](/C=C/c2ccc(-c3ccoc3)cn2)[C@@H]2[C@@H](C)OC(=O)[C@]2(O)C[C@@H]1C.Cl			inhibition in vivo at 3 mg/kg [1]: 35%; AUC(0-t) at 24 h [2]: 4110 ng·h/mL
CC[C@H]1[C@H](/C=C/c2ccc(-c3cccc(C#N)c3)cn2)[C@@H]2[C@@H](C)OC(=O)[C@]2(O)C[C@@H]1C.Cl			inhibition in vivo at 1 mg/kg [8]: 60%; AUC(0-t) at 24 h [9]: 6280 ng·h/mL
CC[C@H]1[C@H](/C=C/c2ccc(-c3cccc(C(F)(F)F)c3)cn2)[C@@H]2[C@@H](C)OC(=O)[C@@H]2C[C@@H]1C	24		

Further lines, with some results ahead:

IC50 [3] [nM]	AUC(0-t) at 6 h [4] [ng·h/mL]	Compound	further results
35	203	CC[C@H]1[C@H](/C=C/c2ccc(-c3cccc(C)c3)cn2)[C@@H]2[C@@H](C)OC(=O)[C@]2(O)C[C@@H]1C	
18	2440	CC[C@H]1[C@H](/C=C/c2ccc(-c3cccc(OC)c3)cn2)[C@@H]2[C@@H](C)OC(=O)[C@]2(O)C[C@@H]1C	
33	3160	CC[C@H]1[C@H](/C=C/c2ccc(-c3ccccc3C)cn2)[C@@H]2[C@@H](C)OC(=O)[C@]2(O)C[C@@H]1C	
21		CC[C@H]1[C@H](/C=C/c2ccc(-c3cccc(C#N)c3)cn2)[C@@H]2[C@@H](C)OC(=O)[C@@H]2C[C@@H]1C	
25		CC[C@H]1[C@H](/C=C/c2ccc(-c3ccccc3Cl)cn2)[C@@H]2[C@@H](C)OC(=O)[C@@H]2C[C@@H]1C	
64	486	CC[C@H]1[C@H](/C=C/c2ccc(N3CCCC3)cn2)[C@@H]2[C@@H](C)OC(=O)[C@]2(O)C[C@@H]1C [listing 1 of 2 here]	
4.6	397	CC[C@H]1[C@H](/C=C/c2ccc(-c3ccsc3)cn2)[C@@H]2[C@@H](C)OC(=O)[C@]2(O)C[C@@H]1C	
